Test results taken from ChEMBL document CHEMBL4414562, “Discovery of the First in Vivo Active Inhibitors of the Soluble Epoxide Hydrolase Phosphatase Domain” (J Med Chem, 2019).

Columns and labels:
[1] = target: T1, Bifunctional epoxide hydrolase 2 (Homo sapiens, UniProt P34913); test: Competitive inhibition of full length human soluble epoxide hydrolase pre-incubated for 30 mins before DiFMUP substrate addition by fluorescence based assay
T1 sequence (P34913 whole entry): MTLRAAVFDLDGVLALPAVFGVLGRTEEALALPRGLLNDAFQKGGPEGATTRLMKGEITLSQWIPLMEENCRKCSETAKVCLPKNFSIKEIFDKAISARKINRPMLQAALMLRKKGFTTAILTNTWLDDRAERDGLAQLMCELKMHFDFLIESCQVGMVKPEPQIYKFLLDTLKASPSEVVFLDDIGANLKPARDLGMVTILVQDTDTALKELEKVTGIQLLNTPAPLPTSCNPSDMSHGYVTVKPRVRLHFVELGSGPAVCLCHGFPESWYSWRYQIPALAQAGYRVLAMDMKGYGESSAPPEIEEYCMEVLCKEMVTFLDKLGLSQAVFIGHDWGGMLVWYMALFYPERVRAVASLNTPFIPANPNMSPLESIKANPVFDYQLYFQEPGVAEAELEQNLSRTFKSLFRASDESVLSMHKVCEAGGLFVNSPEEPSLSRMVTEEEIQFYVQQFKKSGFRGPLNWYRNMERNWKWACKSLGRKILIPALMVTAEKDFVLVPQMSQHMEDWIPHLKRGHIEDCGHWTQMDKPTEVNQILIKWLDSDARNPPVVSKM

[2] = target: Prostaglandin G/H synthase 1 (Homo sapiens, UniProt P23219); test: Inhibition of COX1 in A23187-stimulated human platelets assessed as reduction in TXA2 production
Chain of Prostaglandin G/H synthase 1 (P23219 whole entry): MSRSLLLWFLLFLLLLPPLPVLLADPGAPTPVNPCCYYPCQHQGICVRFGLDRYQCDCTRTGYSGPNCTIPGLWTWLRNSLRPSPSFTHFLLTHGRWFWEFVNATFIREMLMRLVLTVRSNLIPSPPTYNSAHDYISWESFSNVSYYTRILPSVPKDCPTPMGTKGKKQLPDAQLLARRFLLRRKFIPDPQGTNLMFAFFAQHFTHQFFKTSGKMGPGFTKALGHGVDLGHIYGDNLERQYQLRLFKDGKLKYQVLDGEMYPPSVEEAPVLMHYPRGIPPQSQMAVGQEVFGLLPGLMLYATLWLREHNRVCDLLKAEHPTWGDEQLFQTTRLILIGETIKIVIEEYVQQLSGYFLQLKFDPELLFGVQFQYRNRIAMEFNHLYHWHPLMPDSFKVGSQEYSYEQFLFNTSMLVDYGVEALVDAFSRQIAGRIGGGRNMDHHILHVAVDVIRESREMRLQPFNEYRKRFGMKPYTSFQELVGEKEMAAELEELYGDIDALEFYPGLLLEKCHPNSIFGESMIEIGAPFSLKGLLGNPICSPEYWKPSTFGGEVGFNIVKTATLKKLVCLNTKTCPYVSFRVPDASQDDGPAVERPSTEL
Summary of the method: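 Washed human platelets preincubated with increasing compound concentrations, then challenged with calcium ionophore A23187. TXB2 (stable TXA2 metabolite) in supernatant quantified by LC−MS/MS with TXB2-d4 internal standard.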

Ki [1]: 4800 nM
IC50 [2]: 1200 nM
SMILES: O=C(O)CCCc1nc(-c2ccc(Cl)c(Cl)c2)c(-c2ccccc2)o1
